# Assay outcomes (PubChem)
# Shown is part of a subset that was picked to be rich in hits.
# HUVEC prolif 384 = human endothelial cell proliferation inhibition; HUVEC proliferation, CellTiter-Glo luminescence, 72 h; hits give low values; viability, % at 10 µM (by protocol); 86,000 tested, 1.1% active; AID 648;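 active = viability at or below 30%; inactive = viability above 30%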;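 also: 100% = median luminescence of DMSO-only cell control wells on each plate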
# Pyk2 oligo antag = blocks oligomerization of human Pyk2 in cells; Q293 cells, Pyk2 FERM NanoBiT luminescence; hits give low values; z-score (the deposit names both 25 µM and 10 µM); Q14289; 99,000 tested, 0.83% active; AID 1347419;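 active = Z-score of -3 or lower, scaled per plate to the spread of control and sample wells; inactive = z-score above -3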;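 also: negative z-score means lost luminescence so less FERM oligomerization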
# Fibroblast inh = blocks proliferation of human lung fibroblasts; 85,000 tested, 1.1% active; LL 47 human lung fibroblast viability, ATP luminescence; hits give low values; viability, % at 10 µM;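 active = viability at or below 50% in the single dose screen; inactive = viability above 50%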;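 also: compound exposure lasted 72 h before the ATP readout; 100% = median luminescence of untreated cell-only wells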
#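 Material: human lung fibroblast line LL 47, low passage; Evaluation: viability percentage against median untreated-cell control; Buffer or medium: 15% FBS in IMEM; Incubation: 72 h compound exposure at 37 °C after overnight plating; Dosing: 0.1% DMSO in all compound wells; Measured by: CellTiter-Glo luminescence.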
# PTEN del growth = suppresses growth of cells with PTEN deletion | HCT116 PTEN-null viability, CellTiter-Glo, 60 h; hits give low values | viability, % at 10 µM | 140,000 tested, 1.2% active | AID 827;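 active = viability at or below a set limit, 4 SD under the median of all tested compounds, cut at about 3.7% in these data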;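 also: PTEN knockout HCT116 line with beta catenin targeted HCT116 as companion control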
# H69AR growth 86K = blocks growth of human H69AR lung tumor cells; viability, % at 10 µM; 85,000 tested, 6% active; H69AR lung tumor viability, ATP luminescence, 72 h; hits give low values;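 active = viability at or below 40%; inactive = viability above 40%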;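 also: multidrug resistant small cell line overexpressing MRP-1 efflux transporter; 100% = mean luminescence of untreated control wells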
# HCT116 bCat-KO = beta-catenin-lacking colon tumor cell growth suppression | HCT116 beta-catenin knockout viability, CellTiter-Glo, 60 h; hits give low values | viability, % at 10 µM | 140,000 tested, 1.5% active;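 active = viability at or under a set limit, the compound median less 4 SD, cut at about 6% in these data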;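 also: 0% = Hyamine 1622 control at 20 µM and 100% = untreated cell control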
# * hit, by the source's call; . = not tested or not shown.
SMILES,HUVEC prolif 384,Pyk2 oligo antag,Fibroblast inh,PTEN del growth,H69AR growth 86K,HCT116 bCat-KO
COc1ccccc1C1c2c(oc3ccc(Cl)cc3c2=O)C(=O)N1c1cc(C)on1 (stereo not drawn),42,.,36*,.,40*,.
CN(C)S(=O)(=O)c1ccc(C(=O)OCC(=O)c2ccc(OC(F)F)cc2OC(F)F)cc1,95,0.23,.,102,99,98
Cc1ccnc(SCCn2c(Br)nc3c2c(=O)n(C)c(=O)n3C)n1,100,.,99,.,94,.
CCOc1ccc(NS(=O)(=O)c2cc(OCC(N)=O)c(C)cc2Cl)cc1,.,.,.,91,.,84
C=CCOC(=O)C1=C(C)NC(SCC(N)=O)=C(C#N)C1c1cccs1 (stereo not drawn),.,.,.,84,.,94
CC1CCCC(NC(=O)COC(=O)CCC2CCCC2)C1C (stereo not drawn),96,0.91,93,102,98,102
CS(=O)(=O)N1CCN(c2ccc(NC(=O)c3ccc(-c4ccc(Cl)cc4)o3)cc2)CC1,38,0.26,72,89,29*,85
CN1C(=S)SC(N(O)C(=O)Nc2cccc3ccccc23)C1(C)C (stereo not drawn),84,-3.8*,100,87,88,99
Cc1cc(C(=O)CN2CCCC(C)C2)c(C)n1-c1ccc(F)cc1 (stereo not drawn),.,.,.,98,.,94
CC(=O)Nc1cccc(Oc2ccc(-c3noc(C)n3)cc2)c1,106,-0.21,97,94,81,94
CC(=O)c1c(C)[nH]c(C(=O)OCC(=O)N2c3ccccc3NC(=O)C2(C)C)c1C,.,.,.,96,.,90
O=C(c1cncc(Br)c1)N1CCCc2ccccc21,100,0.82,99,93,105,94
Clc1ccc(OCCCNCc2ccccc2)c(Br)c1,.,1.1,.,1.7*,.,1.2*
CCN(c1cccc(C(F)(F)F)c1)S(=O)(=O)c1ccc2c(c1)CCN2C(C)=O,89,-0.39,90,68,18*,74
COc1ccc2[nH]c3c(Cl)ncnc3c2c1,.,.,.,9,.,5.7*
Cc1ccc2cc(CN(Cc3ccco3)C(=O)c3cccs3)c(=O)[nH]c2c1,61,0.43,54,13,21*,12
CCn1c(SCC(=O)N2CCCC2)nnc1-c1ccc(S(=O)(=O)N2CCCCCC2)cc1,87,0.13,98,96,91,85
CC(=O)[C@@]1(O)CC[C@H]2[C@@H]3CCC4=CC(=O)CC[C@]4(C)[C@H]3[C@@H](O)C[C@@]21C,97,.,94,97,92,88
O=C(C1=NNCC1c1ccccc1)C1CO1 (stereo not drawn),.,.,.,58,.,54
OCCN1CCN(c2nc(-c3ccccc3)c3cc(Cl)ccc3n2)CC1,34,-0.56,94,71,8.3*,73
CCOC(=O)C(NC(=O)NCc1ccc(OC)cc1)(OCC)C(F)(F)F (stereo not drawn),.,.,.,90,.,88
CC1=C(C(=O)OCc2ccc3c(c2)OCO3)C(c2ccccc2OCc2ccccc2)NC(=O)N1 (stereo not drawn),86,-3.2*,96,56,77,60
CN(C)C/C(Cl)=C(\Cl)c1ccccc1,97,0.26,99,94,12*,93
Cc1cc(C(=O)OCC(=O)NCc2ccco2)c(C)n1-c1ccc(F)cc1,45,-0.18,61,19,21*,14
CCOC(=O)c1ccccc1NC(=O)CN1CCC(n2nnc3cc(F)ccc32)CC1,59,.,93,.,27*,.
SMILES,HUVEC prolif 384,Pyk2 oligo antag,Fibroblast inh,PTEN del growth,H69AR growth 86K,HCT116 bCat-KO
CCCN(C#N)c1nc(NCC)nc(NC(C)C)n1,103,0.1,98,84,79,100
COc1ccc(CNc2nc(NCc3ccc(OC)c(OC)c3)n(C(=O)c3cccs3)n2)cc1OC,.,-3.4*,.,70,.,78
O=C1C(c2ccnc3ccccc23)=C(O)c2ccccc21,62,-0.94,73,7,34*,10
CNC(=O)/C=C1\NC(C)(C)Cc2c1ccc1ccccc21,80,0.54,89,56,23*,55
Nc1ccc(C(O)(C(F)(F)F)C(F)(F)F)cc1,90,-2.2,94,115,90,94
N#CC1=C(N)Oc2cc(N)ccc2C1C1CCCCC1 (stereo not drawn),58,-1.3,58,25,24*,29
Cn1cc([N+](=O)[O-])c(C(=O)N/N=C/c2ccc([N+](=O)[O-])cc2)n1,.,.,.,93,.,89
Cc1cccc(Cn2c(=O)n(CCCC(=O)NCc3ccco3)c(=O)c3ccccc32)c1,54,.,81,32,.,29
CCCCCCCCCCCCCCCC[n+]1ccc(C(N)=O)cc1,.,-0.31,.,1.1*,.,1.1*
O=C(CSc1nc2c(cnn2-c2ccccc2)c(=O)[nH]1)c1ccc(Cl)cc1,88,-1.3,98,103,36*,93
O=C(O)c1ccccc1SC1CC(=O)N(c2ccccc2)C1=O (stereo not drawn),.,.,.,104,.,97
CCN(CC)S(=O)(=O)c1ccc2oc(C(=O)NCc3ccc(F)cc3)c(C)c2c1,65,-1.3,90,62,33*,61
O=C(NCC1OCCc2ccccc21)c1ccc(NC(=O)c2ccc(Cl)cc2Cl)cc1 (stereo not drawn),.,0.87,.,1.9*,.,4.9*
CC(C)(C)/C(O)=C/c1nc2ccccc2[nH]c1=O,.,.,.,100,.,94
O=c1oc(Nc2cccc(F)c2)nc2ccccc12,.,-0.82,.,91,.,112
COc1cc(NC(=O)c2c(F)c(F)c(F)c(F)c2F)c(OC)cc1Cl,45,-1.9,91,64,14*,66
O=C(OCCN1C(=O)c2ccccc2C1=O)C1CCN(S(=O)(=O)c2cccs2)CC1,101,1.4,125,114,106,104
Cc1nn(C)c(C)c1S(=O)(=O)N1CCCC(C(=O)NC2CCCCC2)C1 (stereo not drawn),105,-0.18,110,104,100,95
CC(=O)Nc1ccc2nc(-c3ccc(Br)o3)[nH]c2c1,.,.,.,97,.,95
O=C(NCCNC(=O)c1cc(OCC(F)(F)F)ccc1OCC(F)(F)F)Nc1ccc(Cl)cc1,.,.,.,10,.,5.4*
O=C(Cn1cnc2sc(-c3ccccc3)cc2c1=O)NCc1ccco1,54,0.75,68,45,26*,49
COc1ccc(/C=C(\C#N)c2nc3ccc(C)cc3[nH]2)cc1Oc1ccc(C(F)(F)F)cc1[N+](=O)[O-],.,.,.,1.3*,.,1.5*
N#C/C(=C\c1ccc(Sc2nc3ccccc3[nH]2)o1)c1ccccc1,53,-2.4,88,68,33*,61
Cc1ccc(C#CC[N+]2(CC#Cc3ccc(C)cc3)CCCCC2)cc1,.,.,.,4,.,7
COC(=O)c1ccccc1NC(=S)N(Cc1ccc2c(c1)OCO2)Cc1cc2cc(OC)ccc2[nH]c1=O,.,.,.,73,.,75
Cc1occc1-c1nnc(SCC(=O)N2CCc3ccccc32)o1,91,0.97,97,90,1.3*,81
COC(=O)c1c(NC(=O)CC2SC(N)=NC2=O)sc2c1CCC(C(C)(C)C)C2 (stereo not drawn),.,.,.,56,.,58
